# From PubChem
# Sampled rows, rich in hits. Any-hit rate of the full collection: about 2.4%.
# beta cell repl: inducers of MIN6 beta-cell proliferation, primary screen, ATP luminescence, uHTS. AID 2380, 2010. MIN6 cells proliferation, ATPlite luminescence, 48 h; cells starved in 0.2% serum; 100% = growth in 10% serum. 330,000 compounds, 0.29% hits. proliferation, % at 10 µM;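 active = compounds whose signal lies at least 3.5 SD above the mean of all wells on their plate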;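 also: 0% = DMSO-treated cells in low-serum medium and 100% = 10% serum control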
# CendR NRP1 mod: modulators of CendR peptide binding to NRP-1, primary screen, biochemical, fluorescence polarization, uHTS | Neuropilin-1 (Homo sapiens), O14786 | FAM-RPARPAR peptide binding to NRP-1 | inhibition, % at 25 µM | 360,000 compounds, 0.85% hits | AID 602438, 2012;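 active = inhibition or corrected inhibition above about 18%, plus a signal ratio from 0.5 to 1.5, limit read from the data, passing the limit was not always enough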
# Myeloid diff MLP: induction of myeloid progenitor differentiation, primary screen, cell-based, flow cytometry, MLPCN library | calls only at 10 µM | ER-HoxA9 myeloid progenitors, lysozyme-GFP differentiation | 360,000 compounds, 1% hits;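 active = normalized GFP-positive differentiation at or above the plate's own cutoff, the solvent-only control mean plus 3 SD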;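 also: cells exposed to compound for four days before flow analysis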
# DAGLB inh: DAGLB lipase inhibitors, primary screen, biochemical, fluorescence, HTS; HEK293T DAGLB membrane lysate, EnzChek fluorogenic substrate; inhibition, % at 5.17 µM; 340,000 compounds, 0.059% hits; in the data active = inhibition above about 34%;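 also: 0% = enzyme with vehicle and 100% = wells lacking enzyme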
# SENP1 inh: human SENP1 catalytic domain inhibitors, primary screen, biochemical, FRET, uHTS; 360,000 compounds, 0.21% hits; inhibition, % at 10 µM; Sentrin-specific protease 1 (Homo sapiens), Q9P0U3; recombinant SENP1 catalytic domain, CyPet-SUMO1-YPet FRET cleavage;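 active = inhibition at least 30% at 10 µM, raw YFP signal under a set limit, fluorescence ratio 0.5 to 1.5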;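 also: 0% = enzyme with DMSO and 100% = no enzyme wells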
# Target sequence (Q9P0U3 419-644 limits assumed): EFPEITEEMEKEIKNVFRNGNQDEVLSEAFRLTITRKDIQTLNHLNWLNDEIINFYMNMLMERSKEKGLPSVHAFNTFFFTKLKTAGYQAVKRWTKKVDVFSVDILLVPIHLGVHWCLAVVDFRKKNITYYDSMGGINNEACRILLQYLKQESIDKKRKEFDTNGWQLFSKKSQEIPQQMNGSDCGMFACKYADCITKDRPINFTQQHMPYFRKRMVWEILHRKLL
#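 Test system: human SENP1 catalytic domain; medium: Tris pH 8 buffer plus EDTA, NaCl, BME, BSA, NP40, catalase; incubation: 50 min reaction at room temperature; technique: FRET, CFP and YFP emission; controls: no-enzyme low control and enzyme-plus-DMSO high control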
# MT1-MMP act inh: blockers of MT1-MMP proenzyme processing, primary screen, HT1080 RFP-PRO-GFP cells, GFP/RFP fluorescence; 360,000 compounds, 0.061% hits; Matrix metalloproteinase-14 (Homo sapiens), P50281; GFP/RFP ratio change, % at 20 µM; GFP/RFP ratio fluorescence, overnight; percent of plate control window, DMSO zero;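 active = GFP/RFP ratio change of at least 30% with cell ATP level not reduced by more than half and red fluorescence within 50% of control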
#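 Assay system: RFP-PRO-GFP reporter HT1080 cells; read-out basis: GFP/RFP fluorescence ratio; benchmarks: DMSO wells and RFP-L50D-GFP cells; doses: 20 µM single dose, 1% DMSO; schedule: overnight cell settling, then overnight compound exposure, 37 °C, 5% CO2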
# * marks the source's active call; other numbers are inactive results; i = inactive; u = inconclusive; x = no result shown; + = active, no number.
SMILES,beta cell repl,CendR NRP1 mod,Myeloid diff MLP,DAGLB inh,SENP1 inh,MT1-MMP act inh
COc1ccc(CCn2c(C(C)C)nc3oc4ccccc4c(=O)c3c2=O)cc1,-0.1,-3.0,i,-2.2,-1.2,-1.7
CCn1nc(C)cc1C(=O)N1CCCC(N(C)CCc2ccc(OC)c(OC)c2)C1 (stereo unspecified),-0.1,-5.7,i,-0.1,-2.9,-1.8
CCC(CC)c1nnc(NC(=O)c2cccc(S(=O)(=O)N3CCOCC3)c2)s1,-2.3,25.9*,i,1.1,0.8,-1.9
COc1ccccc1CN1CCCC(N2CCN(c3ccccc3OC)CC2)C1 (stereo unspecified),2.2,-5.7,i,-1.4,0.4,-0.3
COc1ccc(CN2CCN(S(=O)(=O)c3ccc(NC(C)=O)cc3)CC2)c(OC)c1OC,2.0,-0.9,+,1.7,0.5,-0.2
O=C1/C(=C\c2ccc(O)cc2)SC(=S)N1Cc1ccccc1,-5.1,-124.6,+,-7.0,58.9,-150.9
CN(C)c1ncnc2c1nnn2C1OC(CO)C(O)C1O (stereo unspecified),x,-1.2,u,2.0,0.4,-15.4
COc1cc(NC(=O)[C@H]2O[C@@H](n3ccc(N)nc3=O)[C@H](O)[C@@H]2O)cc(OC)c1OC,x,7.9,i,x,-0.4,1.5
CN(CC(=O)Nc1ccc(Cl)c(C(F)(F)F)c1)C(=O)COc1cccc2cccnc12,x,-1.9,i,-1.4,5.1,1.0
COCCCn1c(C)nc2c(c1=O)c1nc3ccccc3nc1n2CCc1ccccc1,-0.5,-5.5,+,-3.7,-78.5,-2.5
COc1ccc(Cc2nnc(Nc3ccccc3)s2)cc1Br,-5.2,6.8,+,0.4,1.9,3.3
CCOc1ccc(/C=C/C(=O)N(CC)CC(=O)Nc2ccc3c(c2)OCCO3)cc1OC,0.5,-15.5,i,-1.2,1.3,0.9
CN(Cc1ccccc1)C(=O)c1ccc(NC(=O)Cc2cccc(NC(=O)C3CCCN(C(=O)C4CCCC4)C3)c2)cc1 (stereo unspecified),-4.8,-1.4,i,-2.5,-0.1,4.1
O=S(=O)(Nc1ccc(Cl)cc1NS(=O)(=O)c1ccccc1)c1ccccc1,x,17.2*,i,29.4,1.5,-3.8
Cc1ccc(CN2CCS(=O)(=O)CC2)cc1,-2.8,27.3*,i,-2.6,2.5,2.5
O=C(NCc1cccc(C(F)(F)F)c1)C1CC(c2ccccc2F)=NO1 (stereo unspecified),-1.1,18.7,i,-2.4,-0.1,6.2
N#CCC(=O)Nc1ccc(C(=O)OCC(=O)C23CC4CC(CC(C4)C2)C3)cc1,-6.6,-18.7,+,-2.3,-11.5,2.6
Cc1ccc(C2(c3noc(CN(C)Cc4cnn(C)c4)n3)CCCC2)cc1,-3.7,34.3*,i,-1.9,-0.5,3.6
C=CC(=O)Nc1ccc(Nc2nc(NC3CCC(N(C)C)CC3)nc3c2ncn3C(C)C)cc1 (stereo unspecified),-5.6,27.0*,i,1.8,-0.2,-35.9
CCOC(=O)C1=NOC(C(=O)NN(C)c2ncc(C(F)(F)F)cc2Cl)C1 (stereo unspecified),-0.2,16.5,i,-0.7,0.9,1.3
CCCOc1ccc(/C(O)=C2\C(=O)C(=O)N(c3ccccn3)C2c2ccccc2F)cc1C (stereo unspecified),-3.8,12.9,i,7.8,16.2,0.0
CCCCC1=CC2=CC(=O)C(C)(OC(=O)CC)C(=O)C2=CN1CC(C)C (stereo unspecified),-3.0,4.0,i,1.8,-75.4,5.2
COC1=C(c2ccccc2)C(=O)c2ccccc2C1=O,-4.5,32.1*,i,-0.9,13.0,1.1
CN1CCCNc2nc3ccccc3nc21,1.0,-75.3,+,1.1,-44.2,-18.6
Cc1ccc(-c2cn3nc(-c4ccccc4)c(-c4ccccc4)nc3n2)cc1,-1.8,33.3,+,x,-38.1,-56.6
SMILES,beta cell repl,CendR NRP1 mod,Myeloid diff MLP,DAGLB inh,SENP1 inh,MT1-MMP act inh
COc1ccccc1CNC(=O)COC(=O)c1cc(=O)c2ccccc2o1,-1.8,7.5,i,0.3,1.4,5.8
CN(C)S(=O)(=O)c1cc(NC(=O)COC(=O)C2CSC3(C)CCC(=O)N23)ccc1Cl (stereo unspecified),-1.6,-7.8,i,-0.2,2.9,3.2
COc1ccc(NC(=O)CCS(=O)(=O)c2ccc(OC)cc2)cc1,-3.0,-3.7,i,1.2,1.2,-3.8
Nc1ccccc1NC1CCCCC1,x,-9.1,+,4.1,5.7,4.1
O=S1(=O)N=C(N(CCO)/N=C/C=C/c2ccccc2)c2ccccc21,x,-21.5,+,-3.1,-2.3,0.5
CCC1C(=O)Nc2ccccc2N1C(=O)COc1ccccc1 (stereo unspecified),-0.1,25.9*,i,1.6,-1.6,0.1
COc1cc(NC(=O)C/C(C)=N/NC(=O)c2ccccn2)c(OC)cc1Cl,-2.3,23.1*,x,2.5,0.6,-2.2
Nc1nc(N)c(Cc2ccc(Cl)cc2Cl)c(N)n1,0.5,9.7,+,-2.5,0.7,-4.4
COCc1ccccc1Cn1cnc2c1c(=O)n(C)c(=O)n2C,-4.6,35.4*,i,4.4,0.7,6.4
O=C1c2ccccc2C(=O)c2c1ncn2-c1ccccc1,0.0,-4.5,i,3.8,-0.5,-4.0
CS(=O)(=O)c1ccc(Cl)c(NC(=O)COC(=O)c2ccc(S(=O)(=O)N3CCCC3)cc2)c1,-3.0,21.8*,i,0.8,2.6,4.1
COc1ccc(NC(=O)Cc2c(F)c(F)c(F)c(F)c2F)cc1OC,1.1,-16.4,i,2.2,-0.2,2.9
CCOC(=O)c1ccc(NS(=O)(=O)c2ccc(SC)cc2)cc1,-2.1,6.3,i,0.6,-2.1,8.9
COc1cccc(C2CC(c3ccccc3Cl)n3ncnc3N2)c1 (stereo unspecified),-0.4,30.1*,i,1.9,1.0,2.2
O=C(N[C@@H]1CCC(=O)N(CC[C@H](Sc2ccc(Br)cc2)c2ccccc2)CC1)OCc1ccccc1,-7.2,20.0*,i,-3.9,0.4,-3.5
Cc1occc1C(=O)NNC(=O)CN1C(=O)NC(C)(c2ccccc2)C1=O (stereo unspecified),0.3,5.1,i,-1.3,1.3,0.6
O=C(CCNC(=O)c1ccc(Br)cc1)NCc1ccco1,-2.1,-3.7,i,3.2,-0.2,-4.3
Nc1nonc1C(=O)N/N=C/c1cccc([N+](=O)[O-])c1,0.2,3.7,i,-1.8,0.1,-5.0
